# The source made the active and inactive calls. The calls are words filed in the database; no cut-off is given here.
# What was measured:
# T-24 [1] = test: Cytotoxicity against human T24 cells after 48 hrs by neutral red dye assay; assay type: functional, cell-based
# MDA-MB-231 [2] = test: Cytotoxicity against human MDA-MB-231 cells after 48 hrs by neutral red dye assay; assay type: functional, cell-based
# HT-29 [3] = test: Cytotoxicity against human HT-29 cells after 48 hrs by neutral red dye assay; assay type: functional, cell-based
# T-24 [4] = test: Induction of apoptosis in human T24 cells assessed as caspase3 activation at IC50 after 48 hrs by FACS analysis relative to control; assay type: functional
# Procedure, shortened: (§1)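 Active caspase-3 was detected by flow cytometry with a FITC anti-active-caspase-3 antibody kit, with readings at 14, 24 and 48 h. Treated cells were compared with untreated control cells. Results are scored as (+) for an increase of about 50% and (++) for a larger rise.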
# T-24 [5] = test: Cytotoxicity against human T24 cells after 72 hrs by neutral red dye assay; assay type: functional, cell-based; conditions: T-24, 72 h
# Procedure, shortened: (§2)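 Human tumour cells were grown as monolayers with 10% FBS and penicillin/streptomycin at 37 °C in 5% CO2 (HT-29 and T-24 in McCoy's, MDA-MB-231 in Leibovitz). They were exposed to compound in DMSO (≤0.5% v/v final) at screening concentrations of 20 and 100 μM for 72 h and read by neutral red uptake. Survival is relative to cells given DMSO only, in triplicate.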
# MDA-MB-231 [6] = test: Induction of apoptosis in human MDA-MB-231 cells assessed as DNA fragmentation after 24 hrs by ELISA relative to control; assay type: functional
# Procedure, shortened: (§3)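 DNA fragmentation was measured with the Cell Death Detection ELISA Plus kit after treatment of cultured tumour cells. The signal is expressed relative to untreated control cultures, which are set to 1.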
# [7] = Cytotoxicity against human CRL8799 cells assessed as cell survival at 20 to 100 uM after 72 hrs by neutral red dye assay; assay type: cell-based; conditions: read-out: Survival
# Procedure, shortened: (§4)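 The non-tumoral lines were grown with 10% FBS plus penicillin/streptomycin, as monolayers at 37 °C in 5% CO2: CRL-8799 in MEG medium and CRL-11233 in BEGM. Compounds in DMSO (≤0.5% v/v final) were applied for 72 h. Survival was read by neutral red uptake against 0.5% DMSO solvent-treated controls, as the mean of triplicates.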
# T-24 [8] = test: Induction of apoptosis in human T24 cells assessed as DNA fragmentation after 48 hrs by ELISA relative to control; assay type: functional; procedure, shortened: as §3
# [9] = Cytotoxicity against human CRL11233 cells assessed as cell survival at 20 to 100 uM after 72 hrs by neutral red dye assay; assay type: cell-based; conditions: read-out: Survival; procedure, shortened: as §4
# HT-29 [10] = test: Induction of apoptosis in human HT-29 cells assessed as DNA fragmentation after 48 hrs by ELISA relative to control; assay type: functional; procedure, shortened: as §3
# HT-29 [11] = test: Cytotoxicity against human HT-29 cells assessed as cell survival at 100 uM after 72 hrs by neutral red dye assay; assay type: functional; conditions: HT-29, 72 h, read-out: Survival
# Procedure, shortened: (§5)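 HT-29 and T-24 cells were grown in McCoy's medium and MDA-MB-231 in Leibovitz, each with 10% FBS plus penicillin/streptomycin, as monolayers at 37 °C in 5% CO2. Compounds in DMSO (≤0.5% v/v final) were applied for 72 h. Survival was read by neutral red uptake against 0.5% DMSO-treated cells, as the mean of triplicates.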
# MDA-MB-231 [12] = test: Cytotoxicity against human MDA-MB-231 cells after 72 hrs by neutral red dye assay; assay type: functional, cell-based; conditions: MDA-MB-231, 72 h; procedure, shortened: as §2
# HT-29 [13] = test: Cytotoxicity against human HT-29 cells after 72 hrs by neutral red dye assay; assay type: functional, cell-based; conditions: HT-29, 72 h; procedure, shortened: as §2
# MDA-MB-231 [14] = test: Cytotoxicity against human MDA-MB-231 cells assessed as cell survival at 100 uM after 72 hrs by neutral red dye assay; assay type: functional; conditions: MDA-MB-231, 72 h, read-out: Survival; procedure, shortened: as §5
# T-24 [15] = test: Cytotoxicity against human T24 cells assessed as cell survival at 100 uM after 72 hrs by neutral red dye assay; assay type: functional; conditions: T-24, 72 h, read-out: Survival; procedure, shortened: as §5
# HT-29 [16] = test: Induction of apoptosis in human HT-29 cells assessed as caspase3 activation at IC50 after 48 hrs by FACS analysis relative to control; assay type: functional; procedure, shortened: as §1
# HT-29 [17] = test: Induction of apoptosis in human HT-29 cells assessed as DNA fragmentation after 48 hrs by ELISA relative to camptothecin; assay type: functional
# T-24 [18] = test: Induction of apoptosis in human T24 cells assessed as DNA fragmentation after 48 hrs by ELISA relative to camptothecin; assay type: functional
smiles,measurement,setting,value
CCSc1nc(NCCCCO)c2cccnc2n1,IC50,T-24 [1],Not Active
same,IC50,MDA-MB-231 [2],Not Active
same,IC50,HT-29 [3],Not Active
Brc1ccc(CCNc2nc(NCCc3ccc(Br)cc3)c3ccccc3n2)cc1,Activity,T-24 [4],50%
same,IC50,T-24 [5],3.32 µM
same,Activity,MDA-MB-231 [6],inactive
same,"viability at 72 h, up to 100 µM",[7],11%
same,Activity,T-24 [8],inactive
same,"viability at 72 h, up to 100 µM",[9],1%
same,Activity,HT-29 [10],inactive
same,viability at 100 µM,HT-29 [11],< 45%
same,IC50,MDA-MB-231 [12],10.4 µM
same,IC50,HT-29 [13],3.47 µM
same,viability at 100 µM,MDA-MB-231 [14],< 45%
same,viability at 100 µM,T-24 [15],< 45%
same,Activity,HT-29 [16],50%
c1ccc(CNc2ccnc(NCc3ccccc3)n2)cc1,IC50,T-24 [5],6.1 µM
same,Activity,MDA-MB-231 [6],inactive
same,"viability at 72 h, up to 100 µM",[7],22%
same,fold change (FC),T-24 [8],6
same,"viability at 72 h, up to 100 µM",[9],0%
same,fold change (FC),HT-29 [10],7.4
same,fold change (FC),HT-29 [17],2.3
same,viability at 100 µM,HT-29 [11],< 45%
same,IC50,MDA-MB-231 [12],1.9 µM
same,fold change (FC),T-24 [18],2.3
same,IC50,HT-29 [13],17.2 µM
same,viability at 100 µM,MDA-MB-231 [14],< 45%
same,viability at 100 µM,T-24 [15],< 45%
CCCCCNc1nc(SCC)nc2ncccc12,Activity,T-24 [4],75%
same,IC50,T-24 [5],4.3 µM
same,fold change (FC),MDA-MB-231 [6],6.6
same,"viability at 72 h, up to 100 µM",[7],88%
same,fold change (FC),T-24 [8],3.6
same,"viability at 72 h, up to 100 µM",[9],100%
same,fold change (FC),HT-29 [10],5
same,viability at 100 µM,HT-29 [11],< 45%
same,IC50,MDA-MB-231 [12],1.3 µM
same,IC50,HT-29 [13],5.1 µM
same,viability at 100 µM,MDA-MB-231 [14],< 45%
same,viability at 100 µM,T-24 [15],< 45%
same,Activity,HT-29 [16],50%
c1ccc(CCCCNc2ccnc(NCCCCc3ccccc3)n2)cc1,IC50,T-24 [1],Not Active
same,IC50,MDA-MB-231 [2],Not Active
same,IC50,HT-29 [3],Not Active
CCCCCNc1nc(NCCCCC)c2ccccc2n1,Activity,T-24 [4],50%
same,IC50,T-24 [5],5.25 µM
same,fold change (FC),MDA-MB-231 [6],2.5
same,"viability at 72 h, up to 100 µM",[7],4%
same,fold change (FC),T-24 [8],1.8
same,"viability at 72 h, up to 100 µM",[9],5%
same,fold change (FC),HT-29 [10],1.7
same,viability at 100 µM,HT-29 [11],< 45%
same,IC50,MDA-MB-231 [12],3.13 µM
same,IC50,HT-29 [13],3.57 µM
same,viability at 100 µM,MDA-MB-231 [14],< 45%
same,viability at 100 µM,T-24 [15],< 45%
c1ccc(CNc2nc(NCc3ccccc3)c3cccnc3n2)cc1,Activity,T-24 [4],50%
same,IC50,T-24 [5],13.4 µM
same,Activity,MDA-MB-231 [6],inactive
same,"viability at 72 h, up to 100 µM",[7],85%
same,fold change (FC),T-24 [8],4.6
same,"viability at 72 h, up to 100 µM",[9],90%
same,fold change (FC),HT-29 [10],2.5
same,viability at 100 µM,HT-29 [11],< 45%
same,IC50,MDA-MB-231 [12],10.3 µM
same,IC50,HT-29 [13],11 µM
same,viability at 100 µM,MDA-MB-231 [14],< 45%
same,viability at 100 µM,T-24 [15],< 45%
c1ccc(CCNc2nc(NCCc3ccccc3)c3cccnc3n2)cc1,Activity,T-24 [4],75%
same,IC50,T-24 [5],8.1 µM
same,Activity,MDA-MB-231 [6],inactive
same,"viability at 72 h, up to 100 µM",[7],0%
same,fold change (FC),T-24 [8],1.2
same,"viability at 72 h, up to 100 µM",[9],0%
same,fold change (FC),HT-29 [10],9.2
same,viability at 100 µM,HT-29 [11],< 45%
same,IC50,MDA-MB-231 [12],1.2 µM
same,IC50,HT-29 [13],2.5 µM
same,viability at 100 µM,MDA-MB-231 [14],< 45%
same,viability at 100 µM,T-24 [15],< 45%
same,Activity,HT-29 [16],50%
c1ccc(CCCCNc2nc(NCCCCc3ccccc3)c3ccccc3n2)cc1,Activity,T-24 [4],75%
same,IC50,T-24 [5],11.9 µM
same,Activity,MDA-MB-231 [6],inactive
same,"viability at 72 h, up to 100 µM",[7],6%
same,Activity,T-24 [8],inactive
same,"viability at 72 h, up to 100 µM",[9],11%
same,fold change (FC),HT-29 [10],2
same,viability at 100 µM,HT-29 [11],< 45%
same,IC50,MDA-MB-231 [12],1.22 µM
same,IC50,HT-29 [13],3.78 µM
same,viability at 100 µM,MDA-MB-231 [14],< 45%
same,viability at 100 µM,T-24 [15],< 45%
OCCCNc1nc(NCCCO)c2cccnc2n1,IC50,T-24 [1],Not Active
same,IC50,MDA-MB-231 [2],Not Active
same,IC50,HT-29 [3],Not Active
